Experiments:
LNCaP = experiment: Cytotoxicity against human LNCAP cells assessed as growth inhibition after 24 hrs by CCK8 assay; assay type: functional, cell-based
Method in brief: (§1)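 Cells (PC-3, LNCaP, DU145, normal prostate […] WPMY-1) exposed 24 h to escalating concentrations; viability by CCK-8 read-out as percent of control; IC50 derived.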

[1] = Cytotoxicity against human WPMY-1 cells assessed as growth inhibition after 24 hrs by CCK8 assay; assay type: cell-based; settings: WPMY-1, 24 h; method in brief: as §1
DU-145 [2] = experiment: Cytotoxicity against human DU145 cells assessed as growth inhibition after 24 hrs by CCK8 assay; assay type: functional, cell-based; settings: DU-145, 24 h; method in brief: as §1
PC-3 = experiment: Cytotoxicity against human PC3 cells assessed as growth inhibition after 24 hrs by CCK8 assay; assay type: functional, cell-based; settings: PC-3, 24 h; method in brief: as §1
[3] = target: T1, Alpha-1B adrenergic receptor (Homo sapiens, UniProt P35368); experiment: Antagonist activity at alpha 1B adrenergic receptor (unknown origin) by luciferase reporter gene assay; assay type: functional
T1 sequence (P35368 whole entry): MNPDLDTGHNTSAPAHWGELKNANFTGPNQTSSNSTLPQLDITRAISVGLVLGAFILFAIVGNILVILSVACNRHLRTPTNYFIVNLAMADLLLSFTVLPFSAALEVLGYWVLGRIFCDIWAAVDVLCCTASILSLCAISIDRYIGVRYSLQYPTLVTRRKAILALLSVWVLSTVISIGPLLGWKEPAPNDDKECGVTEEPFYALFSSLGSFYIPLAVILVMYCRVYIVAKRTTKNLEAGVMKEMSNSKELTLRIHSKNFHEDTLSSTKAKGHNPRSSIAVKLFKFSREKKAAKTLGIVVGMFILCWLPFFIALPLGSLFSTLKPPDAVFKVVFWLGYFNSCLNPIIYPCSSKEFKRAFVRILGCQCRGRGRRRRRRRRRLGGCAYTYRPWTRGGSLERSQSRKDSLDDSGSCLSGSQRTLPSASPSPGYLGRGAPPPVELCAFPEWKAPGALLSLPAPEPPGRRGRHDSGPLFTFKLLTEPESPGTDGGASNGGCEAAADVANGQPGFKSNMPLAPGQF
Method in brief: (§2)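 Dual-luciferase reporter assay measuring antagonism at α1A, α1B and α1D adrenoceptor subtypes. IC50 values are means of three experiments.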

[4] = target: T2, Alpha-1D adrenergic receptor (Homo sapiens, UniProt P25100); experiment: Antagonist activity at alpha 1D adrenergic receptor (unknown origin) by luciferase reporter gene assay; assay type: functional; method in brief: as §2
T2 sequence (P25100 whole entry): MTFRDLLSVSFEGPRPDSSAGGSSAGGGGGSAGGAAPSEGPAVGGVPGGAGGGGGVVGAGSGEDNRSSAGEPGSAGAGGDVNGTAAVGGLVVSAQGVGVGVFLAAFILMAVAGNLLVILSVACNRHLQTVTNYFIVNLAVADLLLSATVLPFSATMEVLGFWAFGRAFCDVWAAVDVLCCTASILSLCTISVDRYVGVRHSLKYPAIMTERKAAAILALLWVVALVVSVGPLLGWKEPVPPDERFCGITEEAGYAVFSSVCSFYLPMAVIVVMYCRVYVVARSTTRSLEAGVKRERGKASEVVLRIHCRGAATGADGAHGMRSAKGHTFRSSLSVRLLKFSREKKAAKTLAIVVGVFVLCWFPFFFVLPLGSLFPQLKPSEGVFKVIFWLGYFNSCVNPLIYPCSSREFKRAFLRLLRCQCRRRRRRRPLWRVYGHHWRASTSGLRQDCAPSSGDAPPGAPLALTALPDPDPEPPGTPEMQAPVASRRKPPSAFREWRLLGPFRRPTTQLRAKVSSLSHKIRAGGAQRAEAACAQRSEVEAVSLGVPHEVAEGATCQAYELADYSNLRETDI

[5] = target: T3, Alpha-1A adrenergic receptor (Homo sapiens, UniProt P35348); experiment: Antagonist activity at alpha 1A adrenergic receptor (unknown origin) by luciferase reporter gene assay; assay type: functional; method in brief: as §2
T3 sequence (P35348 whole entry): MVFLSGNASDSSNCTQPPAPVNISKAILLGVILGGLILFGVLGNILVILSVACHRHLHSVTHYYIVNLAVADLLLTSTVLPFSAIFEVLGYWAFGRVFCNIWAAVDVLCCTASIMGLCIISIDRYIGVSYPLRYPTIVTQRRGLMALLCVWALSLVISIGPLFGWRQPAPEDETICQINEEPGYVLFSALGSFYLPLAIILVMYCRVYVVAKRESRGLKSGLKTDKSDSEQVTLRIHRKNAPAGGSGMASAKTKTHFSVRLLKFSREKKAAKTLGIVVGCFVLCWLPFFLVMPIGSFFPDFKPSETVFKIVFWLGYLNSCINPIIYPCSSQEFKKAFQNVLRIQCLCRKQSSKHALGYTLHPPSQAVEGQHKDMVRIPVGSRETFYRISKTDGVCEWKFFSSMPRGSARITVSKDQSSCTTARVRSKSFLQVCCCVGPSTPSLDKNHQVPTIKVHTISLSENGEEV

DU-145 [6] = experiment: Potency index, ratio of naftopidil IC50 to compound IC50 for human DU145 cells; assay type: functional
DU-145 [7] = experiment: Cell cycle arrest in human DU145 cells assessed as accumulation at S phase at 8 uM after 24 hrs by propidium iodide staining based flow cytometry (reference value: 20.64%); assay type: functional
DU-145 [8] = experiment: Cell cycle arrest in human DU145 cells assessed as accumulation at G2/M phase at 8 uM after 24 hrs by propidium iodide staining based flow cytometry (reference value: 24.42%); assay type: functional
DU-145 [9] = experiment: Induction of apoptosis in human DU145 cells assessed as early apoptotic cells at 8 uM after 24 hrs by Annexin V/propidium iodide staining based flow cytometry (reference value: […]); assay type: functional
DU-145 [10] = experiment: Cell cycle arrest in human DU145 cells assessed as accumulation at G0/G1 phase at 8 uM after 24 hrs by propidium iodide staining based flow cytometry (reference value: 55.49%); assay type: functional
DU-145 [11] = experiment: Induction of apoptosis in human DU145 cells assessed as live cells at 8 uM after 24 hrs by Annexin V/propidium iodide staining based flow cytometry (reference value: 99.38%); assay type: functional
DU-145 [12] = experiment: Induction of apoptosis in human DU145 cells assessed as necrotic cells at 8 uM after 24 hrs by Annexin V/propidium iodide staining based flow cytometry (reference value: 0.33%); assay type: functional
DU-145 [13] = experiment: Induction of apoptosis in human DU145 cells assessed as late apoptotic cells at 8 uM after 24 hrs by Annexin V/propidium iodide staining based flow cytometry (reference value: 0.17%); assay type: functional
DU-145 [14] = experiment: Cell cycle arrest in human DU145 cells assessed as accumulation at S phase at 6 uM after 24 hrs by propidium iodide staining based flow cytometry (reference value: 20.64%); assay type: functional
DU-145 [15] = experiment: Induction of apoptosis in human DU145 cells assessed as necrotic cells at 6 uM after 24 hrs by Annexin V/propidium iodide staining based flow cytometry (reference value: 0.33%); assay type: functional
DU-145 [16] = experiment: Induction of apoptosis in human DU145 cells assessed as late apoptotic cells at 6 uM after 24 hrs by Annexin V/propidium iodide staining based flow cytometry (reference value: 0.17%); assay type: functional
DU-145 [17] = experiment: Induction of apoptosis in human DU145 cells assessed as early apoptotic cells at 6 uM after 24 hrs by Annexin V/propidium iodide staining based flow cytometry (reference value: […]); assay type: functional
DU-145 [18] = experiment: Cell cycle arrest in human DU145 cells assessed as accumulation at G0/G1 phase at 6 uM after 24 hrs by propidium iodide staining based flow cytometry (reference value: 55.49%); assay type: functional
DU-145 [19] = experiment: Cell cycle arrest in human DU145 cells assessed as accumulation at G2/M phase at 6 uM after 24 hrs by propidium iodide staining based flow cytometry (reference value: 24.42%); assay type: functional
DU-145 [20] = experiment: Induction of apoptosis in human DU145 cells assessed as live cells at 6 uM after 24 hrs by Annexin V/propidium iodide staining based flow cytometry (reference value: 99.38%); assay type: functional

SMILES | IC50 (LNCaP) [µM] | IC50 [1] [µM] | IC50 (DU-145 [2]) [µM] | IC50 (PC-3) [µM] | also measured
FC(F)(F)c1ccccc1N1CCN(CCc2ccc(COc3ccc4c(c3)CCCC4)cc2)CC1 | 6.09 | > 50 | > 50 | > 50 | 
Cc1cccc(N2CCN(CCc3ccc(COc4ccc5c(c4)CCCC5)cc3)CC2)c1.Cl.Cl | > 50 | > 50 | 0.83 | 56.8 | IC50 [3]: 0.583 µM; IC50 [4]: 0.826 µM; IC50 [5]: 0.502 µM; Ratio IC50 (DU-145 [6]): 41
COc1ccc(N2CCN(CCc3ccc(COc4ccc5c(c4)CCCC5)cc3)CC2)cc1.Cl.Cl | 46.2 | > 50 | 0.93 | 76.5 | Activity (DU-145 [7]): 21.14%; Activity (DU-145 [8]): 23.04%; IC50 [3]: 0.972 µM; Activity (DU-145 [9]): 0.11%; Activity (DU-145 [10]): 56.91%; IC50 [4]: 0.736 µM; Activity (DU-145 [11]): 99.4%; Activity (DU-145 [12]): 0.34%; Activity (DU-145 [13]): 0.12%; IC50 [5]: 0.0576 µM; Ratio IC50 (DU-145 [6]): 37
CCOc1ccccc1N1CCN(CCc2ccc(COc3ccc4c(c3)CCCC4)cc2)CC1 | 28 | > 50 | > 50 | > 50 | 
OC1(c2ccccc2)CCN(CCc2ccc(COc3ccc4c(c3)CCCC4)cc2)CC1 | 3.03 | 31.7 | 3.38 | > 50 | 
COc1ccc(Cl)cc1N1CCN(CCc2ccc(COc3ccc4c(c3)CCCC4)cc2)CC1 | > 50 | 47 | 25.1 | > 50 | 
Brc1ccc(N2CCN(CCc3ccc(COc4ccc5c(c4)CCCC5)cc3)CC2)cc1 | > 50 | > 50 | 21.1 | > 50 | 
Cl.Cl.Fc1ccc(N2CCN(CCc3ccc(COc4ccc5c(c4)CCCC5)cc3)CC2)cc1 | 48.2 | > 50 | 0.9 | 57.3 | Activity (DU-145 [14]): 20.42%; Activity (DU-145 [15]): 0.28%; IC50 [3]: 1.12 µM; Activity (DU-145 [16]): 0.1%; IC50 [4]: 0.103 µM; Activity (DU-145 [17]): 0.05%; Activity (DU-145 [18]): 70.5%; Activity (DU-145 [19]): 12.72%; Activity (DU-145 [20]): 99.5%; IC50 [5]: 1.07 µM; Ratio IC50 (DU-145 [6]): 38
c1ccc(N2CCN(CCc3ccc(COc4ccc5c(c4)CCCC5)cc3)CC2)cc1 | 6.53 | > 50 | > 50 | > 50 | 
COc1ccccc1N1CCN(CCc2ccc(COc3ccc4c(c3)CCCC4)cc2)CC1 | 3.62 | 28.1 | 2.24 | > 50 | 
Cc1ccccc1N1CCN(CCc2ccc(COc3ccc4c(c3)CCCC4)cc2)CC1 | 32.9 | > 50 | > 50 | 25.5 | 
Fc1ccccc1N1CCN(CCc2ccc(COc3ccc4c(c3)CCCC4)cc2)CC1 | 7.57 | > 50 | > 50 | 27.3 | 
c1ccc(N2CCN(CCc3ccc(COc4ccc5c(c4)CCCC5)cc3)CC2)nc1 | 2.92 | 49.2 | 11.2 | 29.2 | 
Clc1cccc(N2CCN(CCc3ccc(COc4ccc5c(c4)CCCC5)cc3)CC2)c1Cl | 3.06 | > 50 | 23.1 | > 50 | 
Cc1ccc(Cl)cc1N1CCN(CCc2ccc(COc3ccc4c(c3)CCCC4)cc2)CC1 | 7.81 | > 50 | > 50 | > 50 | 
Cl.Cl.Clc1cccc(N2CCN(CCc3ccc(COc4ccc5c(c4)CCCC5)cc3)CC2)c1 | 17.3 | > 50 | 0.86 | 46.7 | IC50 [3]: 0.998 µM; IC50 [4]: 0.287 µM; IC50 [5]: 1.21 µM; Ratio IC50 (DU-145 [6]): 40
Fc1ccc(N2CCN(CCc3ccc(COc4ccc5c(c4)CCCC5)cc3)CC2)c(F)c1 | 4.4 | > 50 | > 50 | > 50 | 
Cl.c1ccc(C2CCN(CCc3ccc(COc4ccc5c(c4)CCCC5)cc3)CC2)cc1 | 3.94 | > 50 | 0.95 | 10.5 | IC50 [3]: 0.673 µM; IC50 [4]: 0.453 µM; IC50 [5]: 0.568 µM; Ratio IC50 (DU-145 [6]): 36
Cc1ccc(N2CCN(CCc3ccc(COc4ccc5c(c4)CCCC5)cc3)CC2)cc1 | > 50 | > 50 | 25.1 | > 50 | 
N#Cc1ccccc1N1CCN(CCc2ccc(COc3ccc4c(c3)CCCC4)cc2)CC1 | 1.99 | > 50 | 29.7 | 32 | 
Clc1ccc(N2CCN(CCc3ccc(COc4ccc5c(c4)CCCC5)cc3)CC2)cc1 | > 50 | > 50 | > 50 | > 50 | 
FC(F)(F)c1ccc(N2CCN(CCc3ccc(COc4ccc5c(c4)CCCC5)cc3)CC2)cc1 | > 50 | > 50 | > 50 | > 50 | 
COc1cccc(N2CCN(CCc3ccc(COc4ccc5c(c4)CCCC5)cc3)CC2)c1 | 8.02 | 29.1 | 28.1 | 2.84 | 
Clc1ccccc1N1CCN(CCc2ccc(COc3ccc4c(c3)CCCC4)cc2)CC1 | 4.68 | > 50 | > 50 | 31.3 | 
CC(C)(C)NC(=O)[C@H]1CC[C@H]2[C@@H]3CC[C@H]4NC(=O)C=C[C@]4(C)[C@H]3CC[C@]12C [FINASTERIDE] | 14.5 |  | 13.5 | 17.8 | 
COc1ccccc1N1CCN(CC(O)COc2cccc3ccccc23)CC1 (stereo not given) [NAFTOPIDIL] |  | > 50 |  | 42.1 | 
